Assay results as given in ChEMBL document CHEMBL4390658, “Rational design of allosteric modulators of the aromatase enzyme: An unprecedented therapeutic strategy to fight breast cancer” (Eur J Med Chem, 2019).
pIC50: −log10 of the molar value.

How the values were obtained:
Aromatase [1] = molecular target: T1, Aromatase (Homo sapiens, UniProt P11511); assay: Inhibition of recombinant human aromatase at 100 uM preincubated for 10 mins followed by substrate and beta-NADP+ addition and measured for 60 mins by fluorescence method; conditions: 1 h
T1 sequence (P11511 whole entry): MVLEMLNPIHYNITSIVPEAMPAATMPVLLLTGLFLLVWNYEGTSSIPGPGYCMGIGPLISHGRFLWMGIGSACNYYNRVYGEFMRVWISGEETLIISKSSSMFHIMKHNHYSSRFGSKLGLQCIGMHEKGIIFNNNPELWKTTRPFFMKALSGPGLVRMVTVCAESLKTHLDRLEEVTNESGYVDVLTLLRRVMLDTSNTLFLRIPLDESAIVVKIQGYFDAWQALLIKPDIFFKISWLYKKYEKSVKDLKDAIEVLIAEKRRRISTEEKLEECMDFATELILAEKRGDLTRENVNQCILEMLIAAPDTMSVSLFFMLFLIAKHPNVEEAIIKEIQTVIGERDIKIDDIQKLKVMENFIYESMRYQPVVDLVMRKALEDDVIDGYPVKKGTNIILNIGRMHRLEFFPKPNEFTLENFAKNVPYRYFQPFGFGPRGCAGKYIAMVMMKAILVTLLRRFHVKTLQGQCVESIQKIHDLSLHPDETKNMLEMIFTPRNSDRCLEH
Method in brief: (§1)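 Single-concentration screen of recombinant human aromatase with an NADPH-generating system, at 100 and 200 µM inhibitor, DMSO ≤0.25% (v/v) final. Mix preincubated 10 min at 37°C, then fluorogenic substrate plus β-NADP+ added. Fluorescence read at 488/527 nm over 60 min. % inhibition taken from the RFU ratio of control to test, in triplicate.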

Aromatase [2] = molecular target: T1, Aromatase; assay: Inhibition of recombinant human aromatase at 200 uM preincubated for 10 mins followed by substrate and beta-NADP+ addition and measured for 60 mins by fluorescence method; conditions: 1 h; method in brief: as §1
MCF7 = assay: Growth inhibition of human MCF7 cells incubated for 72 hrs by cell counting based method; type: functional; conditions: MCF7, 72 h
Method in brief: (§2)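 MCF-7 (ER+) and MDA-MB-231 (ER−) cells from ATCC, seeded at 50000 cells/well in triplicate. After 24 h, exposed for 72 h to graded concentrations, up to 200 µM. Cells trypsinized and counted electronically. Means of three independent experiments, each in triplicate, used for dose-response curves and GI50.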

Aromatase [3] = molecular target: T1, Aromatase; assay: Inhibition of recombinant human aromatase preincubated for 10 mins followed by substrate and beta-NADP+ addition and measured for 60 mins by fluorescence method
Aromatase [4] = molecular target: T1, Aromatase; assay: Mixed type inhibition of recombinant human aromatase assessed as Vmax preincubated for 10 min followed by different substrate concentration and beta-NADP+ addition measured for 60 mins by fluorescence method based Michaelis-menten analysis (reference value: 93.3 +/- 1.3 /ms); conditions: 1 h
MDA-MB-231 = assay: Growth inhibition of human MDA-MB-231 cells incubated for 72 hrs by cell counting based method; type: functional; conditions: MDA-MB-231, 72 h; method in brief: as §2
Aromatase [5] = molecular target: T1, Aromatase; assay: Mixed type inhibition of recombinant human aromatase assessed as substrate Vmax preincubated for 10 mins followed by different substrate concentration and beta-NADP+ addition and measured for 60 mins by fluorescence method based Cornish-Bowden direct linear analysis (reference value: 91.5 /ms); conditions: 1 h
Aromatase [6] = molecular target: T1, Aromatase; assay: Inhibition of recombinant human aromatase at 1 uM preincubated for 10 mins followed by substrate and beta-NADP+ addition and measured for 60 mins by fluorescence method; conditions: 1 h, read-out: INH

Compound	inhibition at 100 µM (Aromatase [1]) [%]	inhibition at 200 µM (Aromatase [2]) [%]	GI50 (MCF7) [µM]	pIC50 (Aromatase [3])	Vmax (Aromatase [4]) [U/ms]	GI50 (MDA-MB-231) [µM]	Vmax (Aromatase [5]) [U/ms]	inhibition at 1 µM (Aromatase [6]) [%]
Nc1nc(O)cc(NC(=S)Nc2ccc(C(=O)O)cc2)n1	8	8						
CC[C@H](Nc1cc(C)nc(Nc2cccc(O)c2)n1)c1nccs1	79	88	21.3	5.29	19.3	58	15.1	
Cc1ccc(C(c2ccc(C)c(C)c2)C(O)C(O)C(O)C(O)CO)cc1C (configuration not stated)	5	8						
CC(C)(C)NCC(O)COc1cccc2c1C[C@H](O)[C@H](O)C2 (some centres not stated) [NADOLOL]	0	0						
COc1ccc([C@@H](O)CNC(=O)N[C@@H]2CCCCNC2=O)cc1	4	19						
CCSC(C(O)C(O)C(O)C(O)CO)n1cnc2c(S)ncnc21 (configuration not stated)	2	12						
O=C1c2c(O)cc(O)cc2O[C@H](c2ccc(O)c(O)c2)[C@H]1O [(+)-TAXIFOLIN]	46	56						
C[C@@H](NC(=O)c1ccc(=O)[nH]c1)c1ccc2[nH]c(=O)[nH]c2c1	27	41						
CC/C(=C(\c1ccc(O)cc1)c1ccc(OCCNC)cc1)c1ccccc1 [ENDOXIFEN]	11	58		5.21				
COC(=O)c1ccc(NCC2=CC(=O)c3ccccc3C2=O)cc1	86	97	22.1	4.02	79.3	16.2	60.6	
NC(CCC(=O)O)C(=O)NC(Cc1c[nH]c2ccccc12)C(=O)O (configuration not stated)	4	3						
O=C(NCc1cc[nH]c(=O)c1)c1ccc(COCC(F)(F)F)cc1	3	3						
O=C(CCc1ccc(O)c(Cl)c1)NCc1csc(=O)[nH]1	53	69	66.4	4.66	85.2	> 200	78.7	
N[C@@H]1CCN(Cc2cc(O)c3cc(F)ccc3n2)C[C@H]1O	39	62	> 200	4.68	64.6	> 200	50.7	
O=c1cc(CO)oc([C@H](Nc2ccccn2)c2ccccc2O)c1O	0	3						
OCC(O)C(O)C(O)C(c1ccc(Cl)cc1)c1ccc(Cl)cc1 (configuration not stated)	11	10						
CC[C@H](CO)N(Cc1ccccn1)C(=O)c1ccc(=O)[nH]c1	2	6						
N#Cc1ccc(C(c2ccc(C#N)cc2)n2cncn2)cc1 [LETROZOLE]			4.1			> 10		91
O=C(C=Cc1ccc(O)c(O)c1)NCC(=O)NC(Cc1ccccc1)C(=O)O (configuration not stated)	10	13						
O=C1c2c(O)ccc(O)c2C(=O)c2c(NCCCO)ccc(NCCCO)c21	83	92	17.9	4.96	21.5	6.8	16.2	
